In ChEMBL document CHEMBL5252676, “Dimeric polyphenols to pave the way for new antimalarial drugs” (RSC Med Chem, 2023):
Converted amounts (≈) assume the structure as drawn.

Columns and labels:
Plasmodium falciparum [1] = assay: Antiplasmodial activity against chloroquine-sensitive Plasmodium falciparum 3D7 assessed as intraerythrocytic growth inhibition; assay type: functional, organism-based
Method in brief: (§1)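 Asexual intraerythrocytic P. falciparum cultured at 37 °C in RPMI with glucose, hypoxanthine, gentamycin and 10% pooled human A+/O+ serum. DMSO stocks of 5–10 mg mL⁻¹ diluted in RPMI, final DMSO at most 1%. Eight two-fold dilutions tested in three consecutive assays. Growth read as Plasmodium lactate dehydrogenase activity at 650 nm against parasitized RBC (100%) and free RBC (0%). IC50 in triplicate; artemisinin and quinine as controls.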

[2] = Hemolytic activity in RBC (unknown origin) assessed as hemolysis at 100 ug/ml incubated for 1 hrs by absorbance based microplate reader analysis relative to control; assay type: toxicity, cell-based, Erythrocyte; settings: red blood cells, at 100 µg/mL, read-out: Activity
Method in brief: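 Human A⁺/O⁺ RBC, 10% v/v in PBS, exposed to compound at 100 μg mL⁻¹ final (DMSO < 1%), in duplicate, stirred 1 h at RT. Centrifuged, supernatant OD₅₅₀ read. % lysis = (sample − PBS)/(1% Triton X-100 − PBS) × 100.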

Plasmodium falciparum [3] = assay: Antiplasmodial activity against chloroquine-resistant Plasmodium falciparum FcB1 assessed as intraerythrocytic growth inhibition; assay type: functional, organism-based; method in brief: as §1
Plasmodium falciparum [4] = assay: Antiplasmodial activity against multidrug-resistant Plasmodium falciparum W2 assessed as intraerythrocytic growth inhibition; assay type: functional, organism-based; method in brief: as §1
[5] = Aqueous solubility of compound assessed as Cmax incubated for 3 days by UV spectrophotometer based shake-flask method; assay type: physicochemical; settings: water (aqueous); time 3 day; read-out: Cmax
Method in brief: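 Shake-flask: excess solid stirred overnight in MilliQ water at RT (~25 °C), filtered 0.45 μm, diluted, absorbance read at the λmax from a UV scan. Quantified against a 3-point calibration curve (R² > 0.95). Fresh saturated solutions were made on 3 consecutive days.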

[6] = Toxicity in zebrafish embryos assessed as egg hatching at 10 to 100 ug/ml measured for 72 hrs relative to control; assay type: tissue-based, Danio rerio; settings: in vivo, at 10 to 100 µg/mL, dose 10-100 µg/ml
[7] = Selectivity index, ratio of IC50 for cytotoxicity against HUVEC cells to IC50 for antiplasmodial activity against chloroquine-sensitive Plasmodium falciparum 3D7; assay type: toxicity, cell-based; settings: human, read-out: Ratio IC50
[8] = Toxicity in zebrafish embryos assessed as modified heart rate at 10 to 100 ug/ml measured for 3 days; parameters: species or system Danio rerio; settings: in vivo, 72 h, dose 10-100 µg/ml, time 3 day
[9] = Toxicity in zebrafish embryos assessed as survival at highest concentration measured for 3 days relative to control; parameters: species or system Danio rerio; settings: in vivo, time 3 day, read-out: Activity
Method in brief: (§2)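 Zebrafish embryos were synchronized 24 h after collection and kept at 28 °C with chorion intact, 20 per condition in duplicate. They were exposed to 100, 50, 25 or 10 μg mL⁻¹ from 100 mg mL⁻¹ DMSO stocks (final DMSO under 0.1%), with medium renewed daily for 3 days. Aspect, hatching and mortality were followed to 96 hpf against 30 control embryos in water with 0.1% DMSO.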

[10] = Toxicity in zebrafish embryo assessed as survival at 10 to 100 ug/ml measured 24 hrs post fertilization relative to control; parameters: species or system Danio rerio; settings: in vivo, at 10 to 100 µg/mL, dose 10-100 µg/ml, read-out: Activity; method in brief: as §2
[11] = Cytotoxicity against HUVEC cells assessed as inhibition of cell growth incubated for 48 hrs by fluorescence based assay; assay type: toxicity; settings: human
Method in brief: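 HUVEC in EGM-2, at most 10 passages, seeded at 2.5 × 10⁴ cells/well and grown 24 h at 37 °C. Six 2-fold concentrations in triplicate (DMSO max 0.5%) for 48 h. PrestoBlue for 2–3 h, fluorescence 560–590 nm, growth compared with untreated cells. n = 3 separate tests.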

[12] = Toxicity in zebrafish embryos assessed as reduction in brain size at 10 to 100 ug/ml measured for 3 days; assay type: tissue-based, Danio rerio; settings: in vivo, 72 h, dose 10-100 µg/ml, time 3 day
[13] = Toxicity in zebrafish embryos assessed as brain misshape at 10 to 100 ug/ml measured for 3 days; assay type: tissue-based, Danio rerio; settings: in vivo, 72 h, dose 10-100 µg/ml, time 3 day
[14] = Toxicity in zebrafish embryo assessed as developmental defects at 10 to 100 ug/ml measured 24 hrs post fertilization; parameters: species or system Danio rerio; settings: in vivo, dose 10-100 µg/ml
[15] = Toxicity in zebrafish embryos assessed as reduction in egg hatching measured for 72 hrs; parameters: species or system Danio rerio; settings: in vivo, dose 10-100 µg/ml
[16] = Toxicity in zebrafish embryos assessed as reduction in egg hatching at 10 to 100 ug/ml measured 5 days post fertilization; parameters: species or system Danio rerio; settings: in vivo, 120 h, dose 10-100 µg/ml, time 5 day

SMILES	IC50 (Plasmodium falciparum [1])	hemolysis at 1 h, 100 ug/ml [2]	IC50 (Plasmodium falciparum [3])	IC50 (Plasmodium falciparum [4])	solubility thermodynamic at 72 h [5]	Activity [6]	selectivity ratio [7]	Activity [8]	survival at 72 h [9]	survival at 24 h [10]	IC50 at 48 h [11]	Activity [12]	Activity [13]	Activity [14]	Activity [15]	Activity [16]
C[C@@H]1CC[C@H]2[C@@H](C)C(=O)O[C@@H]3O[C@@]4(C)CC[C@@H]1[C@]32OO4 [ARTEMISININ]	0.013 µM	< 1%	17 µM	–	–	–	–	–	–	–	–	–	–	–	–	–
COCOc1cc(C(=O)OCCCOC(=O)c2cc(OCOC)c(OCc3ccc4ccccc4c3)c(OCOC)c2)cc(OCOC)c1OCc1ccccc1	21 µM	< 1%	–	–	–	–	–	–	–	–	–	–	–	–	–	–
O=C(OCCOC(=O)c1cc(O)c(O)c(O)c1)c1cc(O)c(O)c(O)c1	3.7 µM	< 1%	3.7 µM	6.7 µM	430 µM (≈ 157 µg/mL)	100%	19	Non-Toxic	> 90%	> 95%	69 µM	Non-Toxic	Non-Toxic	Non-Toxic	–	–
O=C(OCCCCOC(=O)c1cc(O)c(O)c(O)c1)c1cc(O)c(O)c(O)c1	3.7 µM	< 1%	5.7 µM	5 µM	150 µM (≈ 59.1 µg/mL)	100%	> 35	Non-Toxic	> 90%	> 95%	> 127 µM	Non-Toxic	Non-Toxic	Non-Toxic	–	–
COCOc1cc(C(=O)OCCCOC(=O)c2cc(OCOC)c(OCc3ccccc3)c(OCOC)c2)cc(OCOC)c1OCc1ccccc1	4.5 µM	< 1%	–	–	3 µM (≈ 2.21 µg/mL)	–	–	–	–	–	–	–	–	–	–	–
O=C(OCCCOC(=O)c1ccccc1)c1ccccc1	> 352 µM	< 1%	–	–	7 µM (≈ 1.99 µg/mL)	–	–	–	–	–	–	–	–	–	–	–
O=C(OCCCOC(=O)c1cc(O)c(O)c(O)c1)c1ccccc1	27 µM	< 1%	11 µM	13 µM	600 µM (≈ 199 µg/mL)	–	3	–	–	–	78 µM	–	–	–	–	–
O=C(OCCCOC(=O)c1cc(O)c(OCCOCc2ccccc2)c(O)c1)c1cc(O)c(OCCOCc2ccccc2)c(O)c1	3.2 µM	< 1%	–	–	–	–	5	–	–	–	15 µM	–	–	–	–	–
O=C(NCCCOC(=O)c1cc(O)c(O)c(O)c1)c1cc(O)c(O)c(O)c1	6.3 µM	< 1%	4.7 µM	6.8 µM	2100 µM (≈ 797 µg/mL)	–	11	Non-Toxic	> 90%	> 95%	59 µM	Non-Toxic	Non-Toxic	Non-Toxic	Dose-Dependent Effect	Toxic
O=C(OCCCOC(=O)c1cc(O)c(OCCO)c(O)c1)c1cc(O)c(O)c(O)c1	20 µM	< 1%	4.3 µM	7.6 µM	–	–	> 14	–	–	–	> 118 µM	–	–	–	–	–
O=C(OCCCOC(=O)c1cc(O)c(OCc2ccc3ccccc3c2)c(O)c1)c1cc(O)c(OCc2ccc3ccccc3c2)c(O)c1	4 µM	< 1%	1.1 µM	1.8 µM	–	–	2.4	–	–	–	9.7 µM	–	–	–	–	–
O=C(OCCCOC(=O)c1ccc(O)c(O)c1)c1ccc(O)c(O)c1	9 µM	< 1%	–	–	33 µM (≈ 11.5 µg/mL)	–	> 42	–	–	–	> 144 µM	–	–	–	–	–
O=C(OCCCOC(=O)c1cc(O)c(OCc2ccc3ccccc3c2)c(O)c1)c1cc(O)c(OCc2ccccc2)c(O)c1	0.9 µM	< 1%	0.9 µM	0.4 µM	–	–	5	–	–	–	6.9 µM	–	–	–	–	–
C=C[C@H]1CN2CC[C@H]1C[C@H]2[C@H](O)c1ccnc2ccc(OC)cc12 [QUININE]	0.6 µM	< 1%	–	–	–	–	–	–	–	–	–	–	–	–	–	–
O=C(OCCCOC(=O)c1cc(O)c(O)c(O)c1)c1cc(O)cc(O)c1	4.6 µM	< 1%	3.8 µM	3.6 µM	1200 µM (≈ 437 µg/mL)	–	> 21	–	–	–	–	–	–	–	–	–
O=C(Nc1cccc(OC(=O)c2cc(O)c(O)c(O)c2)c1)c1cc(O)c(O)c(O)c1	2.1 µM	< 1%	3.7 µM	3.4 µM	300 µM (≈ 124 µg/mL)	–	6	–	–	–	54 µM	–	–	–	–	–
O=C(OCCCOC(=O)c1cc(O)c(O)c(O)c1)c1ccc(O)c(O)c1	5.5 µM	< 1%	4.9 µM	7.6 µM	280 µM (≈ 102 µg/mL)	–	41	–	–	–	84 µM	–	–	–	–	–
O=C(Nc1ccc(OC(=O)c2cc(O)c(O)c(O)c2)cc1)c1cc(O)c(O)c(O)c1	3.9 µM	< 1%	3.1 µM	2.9 µM	66 µM (≈ 27.3 µg/mL)	–	> 13	–	–	–	> 121 µM	–	–	–	–	–
